Test results published in PubChem BioAssay AID624080 (The Scripps Research Institute Molecular Screening Center, 2012).
Where “and” joins values, the source holds several entries; their conditions need not be identical. Equal entries are not always repeated. Calls of active or inactive are those of the source.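 How the source made its calls: active means compound whose MIC, giving a fourfold drop in bacterial growth, is 10 µM or lower; inactive means the rest.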

How the values were obtained:
[1] = tested on: VIM-2 P. aeruginosa PA641 growth with imipenem, OD590; assay: imipenem potentiation in VIM-2 P. aeruginosa, late-stage follow-up, clinical strain PA641, imipenem synergy, MIC (AID 624080)
Procedure, shortened: (§1)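 Dosing – test compound two-fold series along rows, checkerboard with imipenem · Incubation – ≥18 h at 37 °C, aerobic · Technique – turbidity by absorbance at 590 nm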

[2] = as above; details: VIM-2 P. aeruginosa PA641 growth with imipenem, OD590; measured here: max imipenem fold potentiation; stronger effect = higher value
Procedure, shortened: as §1

Row | MIC [1] | SMILES | fold potentiation [2]
1 | > 100 µM (inactive) | CCN(CC)OC(=O)CN1C(=O)/C(=C/c2c(Cl)cccc2Cl)SC1=S | 
2 | > 100 µM (inactive) | O=C(O)CN1C(=O)/C(=C/c2c(Cl)cccc2Cl)SC1=S | 
3 | > 50 µM (inactive) | CC(=O)N1CCN(NC(=O)CN2C(=O)/C(=C/c3c(Cl)cccc3Cl)SC2=S)CC1 | 2
4 | > 100 µM (inactive) | O=C(CN1C(=O)/C(=C/c2c(Cl)cccc2Cl)SC1=S)NN1CCCCC1 | 
5 | > 100 µM (inactive) | CN1CCN(NC(=O)CN2C(=O)/C(=C/c3c(Cl)cccc3Cl)SC2=S)CC1 | 2
6 | > 50 µM (inactive) | CN1CCN(NC(=O)CN2C(=O)/C(=C/c3c(C(F)(F)F)ccc(Cl)c3Cl)SC2=S)CC1 | 4
7 | > 100 µM (inactive) | CC(C)(C)OC(=O)N1CCN(NC(=O)CN2C(=O)/C(=C/c3c(Cl)cccc3Cl)SC2=S)CC1 | 
8 | > 50 µM (inactive) | O=C(CN1C(=O)/C(=C/c2c(Cl)ccc(Cl)c2Cl)SC1=S)NCc1ccccn1 | 
9 | > 50 µM (inactive) | O=C(CN1C(=O)/C(=C/c2c(Cl)cccc2Cl)SC1=S)NN1CCN(Cc2ccccc2)CC1 | 
10 | > 50 µM (inactive) | CN1CCN(C(=O)CN2C(=O)/C(=C/c3c(Cl)ccc(Cl)c3Cl)SC2=S)CC1 | 4
11 | > 100 µM (inactive) | O=C(CN1C(=O)/C(=C/c2c(Cl)cccc2Cl)SC1=S)NCc1ccccn1 | 2
12 | > 50 µM (inactive) | CN1CCN(NC(=O)CN2C(=O)/C(=C/c3c(Cl)ccc(Cl)c3Cl)SC2=S)CC1 | 4 and 2
13 | > 50 µM (inactive) | CC(C)(C)OC(=O)N1CCN(NC(=O)CN2C(=O)/C(=C/c3c(Cl)ccc(Cl)c3Cl)SC2=S)CC1 | 
14 | > 50 µM (inactive) | O=C(CN1C(=O)/C(=C/c2c(Cl)cccc2Cl)SC1=S)NN1CCN(C(=O)c2ccccc2)CC1 | 
15 | > 50 µM (inactive) | CN1CCN(NC(=O)CN2C(=O)/C(=C/c3c(F)cccc3Cl)SC2=S)CC1 | 
16 | > 50 µM (inactive) | CN1CCN(NC(=O)CN2C(=O)/C(=C/c3c(Cl)ccc(C(F)(F)F)c3Cl)SC2=S)CC1 | 2
17 | > 50 µM (inactive) | O=C(CN1C(=O)/C(=C/c2c(Cl)ccc(Cl)c2Cl)SC1=S)NN1CCCCC1 | 
18 | > 50 µM (inactive) | O=C(CN1C(=O)/C(=C/c2c(Cl)ccc(Cl)c2Cl)SC1=S)NN1CCNCC1 | 2
19 | > 50 µM (inactive) | CN1CCN(NC(=O)CN2C(=O)/C(=C/c3c(F)cccc3C(F)(F)F)SC2=S)CC1 | 
20 | > 50 µM (inactive) | O=C(CN1C(=O)/C(=C/c2c(Cl)cccc2Cl)SC1=S)NN1CCNCC1 | 2
